PTK2B oligo ant: antagonists of human Pyk2 oligomerization; Q14289; Q293 cells, Pyk2 FERM NanoBiT luminescence; hits give low values; z-score (the deposit names both 25 µM and 10 µM); 99,000 compounds, 0.83% hits;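 active = Z-score of -3 or lower, scaled per plate to the spread of control and sample wells; inactive = z-score above -3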;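 note: negative z-score means lost luminescence so less FERM oligomerization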
FAK blocker: inhibitors of human focal adhesion kinase; Q05397; biochemical FAK kinase activity assay; inhibition, %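 (tested at 7 µM)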; 97,000 compounds, 0.84% hits; AID 727; in the data active = inhibition above about 19%;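 note: 0% = DMSO and 100% = reference compound high control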
Target sequence (Q05397 whole entry, looked up): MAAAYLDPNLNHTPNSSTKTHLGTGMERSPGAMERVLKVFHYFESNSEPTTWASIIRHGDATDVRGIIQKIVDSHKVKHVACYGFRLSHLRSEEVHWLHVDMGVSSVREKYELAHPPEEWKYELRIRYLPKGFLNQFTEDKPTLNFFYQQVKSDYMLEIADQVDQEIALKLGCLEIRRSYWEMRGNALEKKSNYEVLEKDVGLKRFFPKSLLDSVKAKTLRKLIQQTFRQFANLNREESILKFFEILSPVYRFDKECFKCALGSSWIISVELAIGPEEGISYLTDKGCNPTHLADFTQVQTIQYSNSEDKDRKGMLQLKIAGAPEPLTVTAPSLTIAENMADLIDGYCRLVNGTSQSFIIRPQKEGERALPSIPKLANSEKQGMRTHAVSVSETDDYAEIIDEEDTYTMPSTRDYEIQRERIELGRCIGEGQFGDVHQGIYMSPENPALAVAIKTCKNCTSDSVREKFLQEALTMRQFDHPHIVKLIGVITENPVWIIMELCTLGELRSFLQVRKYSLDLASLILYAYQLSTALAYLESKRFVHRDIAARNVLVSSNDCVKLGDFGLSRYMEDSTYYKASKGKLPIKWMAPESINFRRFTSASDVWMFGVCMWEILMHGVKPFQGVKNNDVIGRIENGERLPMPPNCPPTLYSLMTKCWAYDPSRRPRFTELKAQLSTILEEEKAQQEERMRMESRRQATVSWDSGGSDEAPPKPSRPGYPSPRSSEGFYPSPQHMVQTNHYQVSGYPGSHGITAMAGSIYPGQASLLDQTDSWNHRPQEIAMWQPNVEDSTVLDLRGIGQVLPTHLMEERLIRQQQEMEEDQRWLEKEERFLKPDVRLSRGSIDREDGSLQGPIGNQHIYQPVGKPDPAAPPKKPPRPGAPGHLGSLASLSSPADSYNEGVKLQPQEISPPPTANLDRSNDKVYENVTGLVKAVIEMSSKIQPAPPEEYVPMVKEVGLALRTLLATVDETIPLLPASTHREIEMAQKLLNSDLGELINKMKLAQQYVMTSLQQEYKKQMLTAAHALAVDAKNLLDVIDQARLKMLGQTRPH
PostGolgi yeast: growth inhibition of a yeast mutant, post-Golgi transport screen | post-Golgi transport phenotypic cell assay | inhibition, % at 10 µM | 98,000 compounds, 0.9% hits | AID 739;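 note: yeast cells grown in 1536-well plates; yeast grown about 18 h at 30C before absorbance read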
PostGolgi ctrl: inhibits growth of the yeast control strain | 98,000 compounds, 5% hits | efflux-deficient yeast background strain, growth absorbance A615, 16 h | inhibition, % at 10 µM
Ecoli tolC: blocks growth of E. coli BW25113 tolC mutant | 65,000 compounds, 2.2% hits | OD615 | growth inhibition, % at 10 µM (by protocol);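 active = growth inhibition at or above a cutoff equal to the mean over every tested compound plus 3 SD, cut at about 60% in these data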;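 note: growth measured after 20 h incubation at 37 °C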
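test system = E. coli BW25113 ΔtolC::kan bacteria | medium = LB with kanamycin 50 µg/mL | signal = OD at 615 nm | schedule = 37 °C, 20 h exposure | evaluation = % inhibition of E. coli growth | compound dosing = one dose of 10 µM final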
Calb biofilm kill: kills Candida albicans biofilms; C. albicans biofilm + clotrimazole, Alamar Blue; inhibition, % at 6 µM; 85,000 compounds, 0.14% hits;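 active = inhibition above 20%; inactive = inhibition below 20%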;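 note: preformed 24 hr biofilms exposed to compound for 48 hr; 0% = biofilm without compound and 100% = blank killed by clotrimazole plus chlorhexidine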
An asterisk follows results filed as active; x = not tested or not shown. Only some compounds are listed: those with a hit (about 6.9% of all), similar ones and a draw of the others. Cut-off read from the data, not from the text of the source, unless noted: active = inhibition above about 30%; inactive = the rest.

SMILES	PTK2B oligo ant	FAK blocker	PostGolgi yeast	PostGolgi ctrl	Ecoli tolC	Calb biofilm kill
CCOC(=O)c1ccc(NC(=O)C(C)NS(=O)(=O)c2ccc(OC)cc2)cc1 (centres undefined)	-0.68	0	-5	36*	-3	11
C=CCOC(=O)C1=C(C)NC(SCC(=O)N(CC)CC)=C(C#N)C1c1ccco1 (centres undefined)	-0.66	1	11	-1	-4	5
Cn1c(=O)cc(OCC(=O)NCc2cccnc2)c2ccccc21	0.29	4	-6	2	-2	7
COc1ccc(-c2nnc3c4ccccc4c(C)nn23)cc1	-2.2	-4	1	44*	x	4
C=CCNCc1cccn1-c1ccccc1	0.05	3	-1	34*	-11	6
COC(=O)[C@H](C)NC(=O)NCc1ccc(F)cc1	-1.2	-2	-3	-2	-24	10
O=C(CCC(=O)OCC(=O)c1ccc(Br)cc1)NC1CCCCC1	-0.01	0	-4	37*	x	5
CCOc1ccc(-n2nc(C(=O)N3CCN(CC)CC3)c3ccccc3c2=O)cc1	0.11	-1	x	x	x	-1
O=c1c(-c2nnc(SCc3ccc(Cl)cc3)o2)cccn1Cc1ccccc1	-0.86	1	11	61*	x	x
Cc1ccc2cc(CCNC(=O)c3ccc(Br)o3)c(=O)[nH]c2c1	-0.08	9	21	101*	46	10
O=C(Nc1ccc2c(c1)OCCO2)C1CCN(S(=O)(=O)c2cccs2)CC1	2.7	2	-4	12	-9	8
CCOC(=O)C(C)C1(O)c2ccccc2-c2ncccc21 (centres undefined)	-0.42	2	3	8	-26	x
CCN(CC)c1nc(N)c2c(N)n(-c3ccccc3C)c(=S)c(C#N)c2c1C#N	-3.7*	-12	-3	2	-5	7
CSc1ccc(S(=O)(=O)N2CCN(Cc3ccc4c(c3)OCO4)CC2)cc1	x	x	55*	53*	35	-3
COc1ccc(C2SCC(=O)N2CC23CC4CC(CC(C4)C2)C3)cc1 (centres undefined)	-0.72	0	16	60*	x	1
Cc1ccc(Cn2c(Sc3nnc(C)s3)nc3c2c(=O)[nH]c(=O)n3C)cc1	x	3	-2	2	-4	13
O=C1c2cccc3c(Cl)ccc(c23)C(=O)N1O	-0.21	1	4	34*	58	1
COc1ccc(Cl)cc1CN1CCN(c2nc(C)cc(C)c2C#N)CC1	-1.7	1	-14	13	97*	x
COc1ccccc1C(=O)NCC(=O)OC(C)C(=O)NC(=O)NC1CCCCC1 (centres undefined)	0.09	-1	11	8	x	x
O=C(CSc1nnc(-c2ccco2)c(-c2ccco2)n1)Nc1ccccc1	-0.72	16	1	-4	10	3
Cc1ccc2[nH]c3c(c2c1)CCC3=O	0.9	-5	1	5	-2	5
O=C(CCc1ccccc1)Nc1c(F)cccc1F	0.55	2	x	x	x	7
CCn1c(=O)c(C(=O)NCCCO)c(O)c2ccccc21	1.5	-11	4	2	10	-2
O=C1/C(=C/c2ccncc2)SC(=S)N1C1CCS(=O)(=O)C1 (centres undefined)	0.12	-4	2	5	x	x
C=CCn1c(N)c(C(=O)Nc2cccc(C)c2)c2nc3ccccc3nc21	-1.4	-7	23	35*	x	x
SMILES	PTK2B oligo ant	FAK blocker	PostGolgi yeast	PostGolgi ctrl	Ecoli tolC	Calb biofilm kill
Cc1cc(=O)[nH]c(SCC(=O)Nc2nc(-c3ccccc3)cs2)n1	1.3	-8	5	25	69*	10
COc1cccc(NC(=O)COC(=O)c2cccnc2)c1	0.6	-2	1	-4	-9	7
Cc1nn2c(-c3ccncc3)nnc2c2ccccc12	0.36	3	11	64*	42	x
CCOc1ccc2nc(NCCNC(=O)C(C)C)c(C)cc2c1	0.92	x	-4	0	8	6
Cc1cccc2c1NC(=O)/C2=C\C(=O)c1cccs1	-1.2	-3	4	52*	x	8
CCOC(=O)C1=C(CNCc2ccccc2Cl)NC(=O)NC1c1ccc2c(c1)OCO2 (centres undefined)	-0.85	1	-7	39*	11	4
CCOC(=O)C(C)CC(C)C(=O)N1CCOCCN(C(=O)C(C)CC(C)C(=O)OCC)CCOCC1 (centres undefined)	-1.1	1	15	3	x	1
N#Cc1nc(COc2ccccc2F)oc1NCCc1ccccc1	-1.4	0	-6	23	100*	1
COc1ccc(C2SCC(=O)N2c2c(C)n(C)n(-c3ccccc3)c2=O)cc1 (centres undefined)	0.12	2	-5	-8	-13	9
CN(CC(=O)Nc1nc2ccccc2s1)S(=O)(=O)c1ccc(Cl)cc1	-0.8	1	2	31*	x	-4
CCN(CC)S(=O)(=O)c1ccc2oc(C(=O)NCC3COc4ccccc4O3)c(C)c2c1 (centres undefined)	-0.77	x	-10	35*	38	5
CC1Cc2ccccc2N1C(=O)CCn1c(=O)oc2ccccc21 (centres undefined)	x	2	-11	7	x	9
Cc1cc(C)c2[nH]c(=O)c(C(c3nnnn3Cc3ccc4c(c3)OCO4)N3CCC(C)CC3)cc2c1 (centres undefined)	0.89	0	0	33*	40	6
COC(=O)Nc1ccc2c(c1)OCO2	-0.04	0	x	x	x	-4
O=c1c2cc(Br)ccc2nc2n1CCCCC2	0.02	4	-2	-8	x	-1
O=C(CNC1C(=O)Nc2ccccc21)Sc1ccccc1 (centres undefined)	-0.44	-1	-3	4	12	5
CCC(=O)Nc1ccc(S(=O)(=O)Nc2ncccn2)cc1	-0.89	0	2	31*	x	x
O=C(NCc1cccnc1)/C(=C/c1ccc(-c2cccc(Cl)c2)o1)S(=O)(=O)c1ccccc1	1.8	-6	11	37*	x	x
CC(=O)Nc1ccc(S(=O)(=O)N2CCN(c3nc(NC4CCCC4)c4ccccc4n3)CC2)cc1	-3*	-3	18	6	54	-3
CCC(C(=O)Nc1ccccc1OC)n1c(C(=O)OC)cc2ccsc21 (centres undefined)	-1.7	1	5	19	71*	-4
O=S(=O)(c1ccccc1C(F)(F)F)N1CCC(n2cnc3ccccc32)CC1	0.23	-1	24	8	x	-4
Cc1nc(NCc2ccco2)c2c3c(sc2n1)CCC3	-0.05	3	-1	0	25	-1
CCC(C)Nc1nc(Cl)nc(NCCOc2ccccc2)n1 (centres undefined)	-1.6	x	x	x	x	x
CN1C(=O)Cc2cc(S(=O)(=O)N3CCOCC3)ccc21	0.5	-12	2	51*	-24	8
CC1CCN(CC(O)COC2CCC(C(C)(C)C)CC2)CC1 (centres undefined)	-0.27	-1	97*	98*	35	9

Source: PubChem BioAssay
